Assay results published in article PMC10269403 (Journal of medicinal chemistry, 2023).
“And” between values parts separate entries of the source, which are not always exact repeats. Identical values can stand only once. “Also recorded” adds a separate entry of the source. Like-named read-outs stand apart in the source and are kept apart here.

Assays:
HIV-RT = details: substituted pyridinones; cited from earlier work
primary mouse neurons [1] = experiment: Neuronal toxicity by MAP-2 staining in primary mouse neurons; assay type: cell-based; details: for estimated TC10: primary neurons, discussion; for TC50 (µM) Relative MAP-2 Area / TC50 (µM) Relative MAP-2 intensity: 48 hr, 0.1 to 10,000 nM, ±SD
primary mouse neurons [2] = experiment: Calcium imaging in primary mouse neuron cultures; assay type: cell-based; details: 1 µM
Outline: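 Primary mouse cortex/hippocampus cultures were seeded at 20,000 cells/cm2 on poly-D-lysine coverslips in Neurobasal Plus/B27 Plus/Glutamax (>95% neurons by day 4). At 14–18 days in vitro, neurons were loaded with Fluo-4 AM (2 µM) in aCSF (NaCl 137, KCl 5.0, CaCl2 2.3, MgCl2 1.3, glucose 20 mM). Average spikes were scored in acute and delayed phases plus a summation average, versus matched controls. Statistics: Brown-Forsythe/Welch ANOVA with Dunnett's T3.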

[3] = cited from earlier work
HIV = details: cited from earlier work
HIV-1 IIIB virus = experiment: Inhibition of wild-type HIV-1; assay type: cell-based
[4] = test system: HIV-1 IIIB (A17 variant) virus; experiment: microbe, parasite or virus in culture; assay type: cell-based; details: for EC50: Human immunodeficiency virus 1, IIIB, TZM-bl
[5] = molecular target: HIV reverse transcriptase (Human immunodeficiency virus type 1 group M subtype B, UniProt P03366); experiment: HIV RT inhibition, fluorescent EnzChek/PicoGreen assay; assay type: biochemical, HIV-1
hERG = hERG (Homo sapiens, UniProt Q12809); details: cited from earlier work
hERG, sequence (Q12809 whole entry): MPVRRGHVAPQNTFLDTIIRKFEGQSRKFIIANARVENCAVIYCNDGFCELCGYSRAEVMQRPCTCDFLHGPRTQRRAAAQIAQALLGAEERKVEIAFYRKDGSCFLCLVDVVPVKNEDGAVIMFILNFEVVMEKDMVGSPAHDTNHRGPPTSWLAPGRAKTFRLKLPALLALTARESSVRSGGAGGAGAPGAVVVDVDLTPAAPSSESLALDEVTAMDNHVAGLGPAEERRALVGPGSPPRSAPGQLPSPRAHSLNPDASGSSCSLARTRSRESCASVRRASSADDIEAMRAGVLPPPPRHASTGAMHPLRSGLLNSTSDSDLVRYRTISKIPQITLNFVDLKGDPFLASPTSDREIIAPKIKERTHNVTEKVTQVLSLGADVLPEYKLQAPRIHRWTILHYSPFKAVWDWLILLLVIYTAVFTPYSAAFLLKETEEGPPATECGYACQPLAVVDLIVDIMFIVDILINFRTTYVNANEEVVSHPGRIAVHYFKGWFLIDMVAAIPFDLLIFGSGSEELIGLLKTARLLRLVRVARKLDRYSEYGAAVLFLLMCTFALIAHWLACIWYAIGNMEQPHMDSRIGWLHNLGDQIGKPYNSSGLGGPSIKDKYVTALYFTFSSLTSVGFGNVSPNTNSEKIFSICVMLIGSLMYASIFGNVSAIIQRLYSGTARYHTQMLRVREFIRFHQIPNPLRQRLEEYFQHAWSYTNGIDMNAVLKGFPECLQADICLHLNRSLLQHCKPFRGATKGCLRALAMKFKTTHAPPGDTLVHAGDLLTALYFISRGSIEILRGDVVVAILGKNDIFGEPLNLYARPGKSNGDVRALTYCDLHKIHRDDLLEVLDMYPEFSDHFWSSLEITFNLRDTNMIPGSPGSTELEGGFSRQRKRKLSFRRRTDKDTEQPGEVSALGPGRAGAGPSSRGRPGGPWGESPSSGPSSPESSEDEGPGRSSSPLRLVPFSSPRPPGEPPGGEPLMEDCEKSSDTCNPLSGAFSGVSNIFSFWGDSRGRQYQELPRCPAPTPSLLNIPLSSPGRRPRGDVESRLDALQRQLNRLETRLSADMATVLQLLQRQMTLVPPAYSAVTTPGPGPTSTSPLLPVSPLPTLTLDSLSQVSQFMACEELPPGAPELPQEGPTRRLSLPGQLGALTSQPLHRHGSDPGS

TZM-bl cells = experiment: Cytotoxicity in TZM-bl cells; assay type: cell-based
[6] = Cytotoxicity in TZM-bl cells; assay type: cell-based; details: human
Y181C HIV mutant = experiment: Inhibition of NNRTI-resistant Y181C mutant in TZM-bl cells; assay type: cell-based, HIV-1; details: 0.05–500 nM
L100I/K103N HIV mutant = experiment: Inhibition of NNRTI-resistant L100I/K103N mutant in TZM-bl cells; assay type: cell-based, HIV-1; details: 0.05–500 nM
K103N HIV mutant = experiment: Inhibition of NNRTI-resistant K103N mutant in TZM-bl cells; assay type: cell-based, HIV-1; details: 0.05–500 nM
Solubility = assay type: physicochemical
[7] = Metabolic stability in mouse liver microsomes; assay type: in vitro ADME
[8] = Metabolic stability in human liver microsomes; assay type: in vitro ADME
Protein binding = assay type: in vitro ADME
Caco-2 cells = experiment: Efflux in Caco-2 cells; assay type: in vitro ADME
Balb/C male mice = experiment: In vivo acute toxicity study; details: 2000 mg/kg single oral dose, 14 days
Balb/C mice = experiment: In vivo subacute toxicity study; details: 30 days
[9] = Single-dose pharmacokinetics in mice; details: mouse
[10] = Human immunodeficiency virus 1, IIIB, TZM-bl, read-out: WT EC50 (nM)

Structure (SMILES): Cn1c(Cn2ccc(C(F)(F)F)c(Oc3cc(Cl)cc(C#N)c3)c2=O)n[nH]c1=O [Doravirine, doravirine]
- IC50 (HIV-RT): 11 nM

Structure (SMILES): O=C1Nc2ccc(Cl)cc2[C@@](C#CC2CC2)(C(F)(F)F)O1 [EFV, efavirenz]
- estimated TC10 (primary mouse neurons [1]): 70 nM
- calcium accumulation, delayed phase (in words) (primary mouse neurons [2]): pronounced increase
- calcium spiking frequency, acute phase (in words) (primary mouse neurons [2]): acute suppression
- plasma levels ([3]; human, in vivo): 3170 to 12670 nM

Structure (SMILES): CO[P@](=O)(c1cc(C)cc(/C=C/C#N)c1)c1c(C(N)=O)[nH]c2ccc(Cl)cc12 [IDX899]
- EC50 (HIV; aryl-phospho-indole): 1 nM

Structure (SMILES): Cc1cc(/C=C/C#N)cc(C)c1Nc1ccnc(Nc2ccc(C#N)cc2)n1 [RPV, rilpivirine]
- EC50 (HIV-1 IIIB virus; [10]): 0.35 ± 0.03 nM
- EC50 ([4]; read-out: A17 EC50 (nM)): 2.5 ± 1.9 nM
- EC50 [5]: 160 ± 60 nM
- estimated TC10 (primary mouse neurons [1]): 600 to 930 nM
- calcium spiking frequency, acute phase (in words) (primary mouse neurons [2]): acute suppression
- proposed plasma target concentration (protein binding-adjusted EC90) (HIV): 0.0121 µg/mL
- EC90 (HIV; read-out: proposed plasma target concentration (protein binding-adjusted EC90)): 33 nM
- concentration shown to inhibit hERG in vitro (hERG): 300 nM
- recorded CSF concentrations [3]: up to 2.9 ng/ml and ≤ 7.9 nM

Structure (SMILES): Nc1nc(Nc2ccc(Cl)cc2)nn1S(=O)(=O)c1ccc2ccccc2c1 [compound 11626007, N^3-(4-chlorophenyl)-1-(2-naphthylsulfonyl)-1,2,4-triazole-3,5-diamine]
- inhibition of A17 mutant (in words) ([4]; TZM-bl cells, early screening): No appreciable inhibition
- toxicity in MTS assay (in words) (TZM-bl cells): No observable toxicity
- EC50 [5]: 280 ± 100 nM
- TC50 (µM) Relative MAP-2 Area (primary mouse neurons [1]): 34 ± 46 µM
- TC50 (µM) Relative MAP-2 intensity (primary mouse neurons [1]): 23 ± 18 µM

Structure (SMILES): N#Cc1ccc(Nc2nc(N)n(S(=O)(=O)c3cccc4cc(C#N)ccc34)n2)cc1 [compound 11726152, 5-[[5-amino-3-(4-cyanoanilino)-1,2,4-triazol-1-yl]sulfonyl]naphthalene-2-carbonitrile]
- EC50 (HIV-1 IIIB virus; [10]): 0.35 ± 0.05 nM
- EC50 ([4]; read-out: A17 EC50 (nM)): 49 ± 7.8 nM
- EC50 [5]: 700 ± 220 nM
- TC50 (µM) Relative MAP-2 Area (primary mouse neurons [1]): 1.2 ± 0.6 µM
- TC50 (µM) Relative MAP-2 intensity (primary mouse neurons [1]): 1.0 ± 0.5 µM
- Safety Index (primary mouse neurons [1]; TC10/(100*EC50), relative MAP-2 area): 1.6

Structure (SMILES): N#Cc1ccc2c(S(=O)(=O)n3nc(Nc4ccc(C#N)c(Cl)c4)nc3N)cccc2c1 [compound 11826116, 5-[[5-amino-3-(3-chloro-4-cyano-anilino)-1,2,4-triazol-1-yl]sulfonyl]naphthalene-2-carbonitrile]
- EC50 (HIV-1 IIIB virus; [10]): 0.34 ± 0.04 nM
- EC50 ([4]; read-out: A17 EC50 (nM)): 25 ± 6.6 nM

Structure (SMILES): N#Cc1ccc(Nc2nc(N)n(S(=O)(=O)c3c(Cl)nc4sccn34)n2)cc1 [compound 11926331, 4-[[5-amino-1-(6-chloroimidazo[2,1-b]thiazol-5-yl)sulfonyl-1,2,4-triazol-3-yl]amino]-benzonitrile]
- whole cell virus activity (in words) (HIV-1 IIIB virus; Table S1): excellent
- RT activity (in words) ([5]; Table S1): excellent

Structure (SMILES): N#Cc1ccc2c(S(=O)(=O)n3nc(Nc4ccc(C#N)c(C#N)c4)nc3N)cccc2c1 [compound 12126055, 4-[[5-amino-1-[(6-cyano-1-naphthyl)sulfonyl]-1,2,4-triazol-3-yl]amino]phthalonitrile]
- EC50 (HIV-1 IIIB virus; [10]): 0.21 ± 0.01 nM
- EC50 ([4]; read-out: A17 EC50 (nM)): 49 ± 9.5 nM
- CC50 at 48 h [6]: 28000 ± 66000 nM
- EC50 [5]: 350 ± 130 nM
- TC50 (µM) Relative MAP-2 Area (primary mouse neurons [1]): 48 ± 86 µM
- TC50 (µM) Relative MAP-2 intensity (primary mouse neurons [1]): 50 ± 140 µM

Structure (SMILES): N#C/C=C/c1ccc2c(S(=O)(=O)n3nc(Nc4ccc(C#N)c(Cl)c4)nc3N)cccc2c1 [compound 12126065, 4-[[5-amino-1-[[6-[(E)-2-cyanovinyl]-1-naphthyl]sulfonyl]-1,2,4-triazol-3-yl]amino]-2-chloro-benzonitrile]
- EC50 (HIV-1 IIIB virus; Human immunodeficiency virus 1, IIIB, TZM, read-out: EC50 against wild-type HIV-1 in TZM cells): 0.24 nM
- EC50 (HIV-1 IIIB virus; Human immunodeficiency virus 1, IIIB, TZM-bl, read-out: EC50 (TZM, WT)): 0.263 nM
- EC50 (HIV-1 IIIB virus; [10]): 0.47 ± 0.05 nM
- EC90 (HIV-1 IIIB virus; Human immunodeficiency virus 1, IIIB, TZM-bl, read-out: estimated EC90): 19 nM
- EC50 ([4]; read-out: A17 EC50 (nM)): 3.4 ± 1.1 nM
- EC50 ([4]; read-out: EC50 against K103N/Y181C double mutant): 1.33 ± 0.16 nM
- activity against Y181C mutant (in words) (Y181C HIV mutant): retained activity
- activity against L100I/K103N mutant (in words) (L100I/K103N HIV mutant): not drastically mitigated; also recorded: retained activity
- activity against K103N mutant (in words) (K103N HIV mutant): retained activity
- EC50 [5]: 230 ± 70 nM
- solubility (in words) (Solubility): poor
- metabolic stability (in words) [7]: good
- metabolic stability (in words) [8]: good
- protein binding (in words) (Protein binding): high
- efflux in Caco-2 cells (in words) (Caco-2 cells): no indication of efflux
- TC50 (µM) Relative MAP-2 Area (primary mouse neurons [1]): 100 ± 410 µM
- TC50 (µM) Relative MAP-2 intensity (primary mouse neurons [1]): >10 µM
- Estimated TC10 (µM) Relative MAP-2 Intensity (primary mouse neurons [1]; concentration of 10% loss of MAP-2): >10 µM
- 50% toxicity concentration (TC50) (primary mouse neurons [1]; mouse neurons, as stated in abstract): > 100000 nM
- neurotoxicity in mouse neurons (in words) (primary mouse neurons [1]; up to 10 µM): minimal neurotoxicity
- acute toxicity (in words) (Balb/C male mice): no in vivo acute or subacute toxicity; also recorded: No visible signs of intoxication
- aspartate aminotransferase activity versus control (in words) (Balb/C mice; 250 mg/kg group only): reduced aspartate aminotransferase activity
- subacute toxicity (in words) (Balb/C mice; 25 and 250 mg/kg daily): no in vivo acute or subacute toxicity
- half-life ([9]; male, Balb/C, plasma, po, 250 mg/kg): 7.7 ± 1.57 h
- in vivo brain penetration (in words) ([9]; in vivo): good
